# Assay results as given in ChEMBL document CHEMBL3272217, “6,11-Dihydro-11-oxodibenz [b,e] oxepinacetic acids with potent antiinflammatory activity” (J Med Chem, 1976).
# Legend:
# [1] = tested on: Rattus norvegicus; experiment: Antiinflammatory activity in po dosed rat assessed as inhibition of carrageenan-induced paw edema; assay type: functional; settings: for ED50: Rattus norvegicus, po, read-out: ID50 (the source's name)
# Outline: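 Carrageenan paw edema (Winter method) in male rats, seven animals per dose. Drug given orally as a suspension in 0.5% CMC at three or more dose levels within 0.1–18 mg/kg.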
# [2] = Toxicity in po dosed rat assessed as induction of gastric lesion; assay type: organism-based, Stomach; settings: in vivo, read-out: UD50 (the source's name)
# Outline: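 Gastric lesions scored by the Jahn and Adrian method in male rats, ten animals per dose level, after oral dosing. UD50 and 95% fiducial limits by the Litchfield–Wilcoxon method.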
# [3] = tested on: Rattus norvegicus; experiment: Antiinflammatory activity in Wistar albino rat assessed as inhibition of adjuvant-induced arthritis at 0.25 mg/kg, po administered for 14 days prior to adjuvant challenge relative to control; assay type: functional
# Outline: (§1)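 Adjuvant arthritis in female rats, ten animals per dose. Oral treatment given either prophylactically or therapeutically at the stated doses. Percent inhibition reported as mean ± SE.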
# [4] = tested on: Rattus norvegicus; experiment: Antiinflammatory activity in Wistar albino rat assessed as inhibition of adjuvant-induced arthritis at 0.25 mg/kg, po administered for 14 days followed by adjuvant challenge relative to control; assay type: functional; settings: 336 h; outline: as §1
# [5] = tested on: Mus musculus; experiment: Analgesic activity in po dosed mouse assessed as inhibition of acetic acid-induced writhing; assay type: functional
# Outline: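 Acetic acid writhing test (Koster method) in male mice, ten animals per dose level.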
# [6] = Acute toxicity in po dosed rat after 7 days; settings: in vivo
# [7] = tested on: Rattus norvegicus; experiment: Analgesic activity in carrageenan-treated po dosed rat assessed as concentration required to double pain index of control; assay type: functional
# Outline: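 Randall–Selitto paw-pressure test in male rats after carrageenan injection, seven animals per dose level. Pain index = pain threshold after carrageenan / threshold before carrageenan. AID2.0 is the dose doubling the control group's pain index. It and its 95% fiducial limits come from a least-squares regression line, with limits by Fieller's equation.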
# [8] = tested on: Rattus norvegicus; experiment: Antiinflammatory activity in rat with prolonged phase of inflammation assessed as inhibition of adjuvant-carrageenan-induced paw edema at 2 mg/kg, po relative to control; assay type: functional
# Outline: (§2)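 Adjuvant-carrageenan-induced inflammation in female rats, ten animals per dose. Oral dosing at 1 or 2 mg/kg. Edema inhibition scored separately for the acute and prolonged phases, given as % inhibition (mean ± SE).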
# [9] = tested on: Rattus norvegicus; experiment: Antiinflammatory activity in rat with acute phase of inflammation assessed as inhibition of adjuvant-carrageenan-induced paw edema at 2 mg/kg, po relative to control; assay type: functional; outline: as §2
# [10] = tested on: Rattus norvegicus; experiment: Antiinflammatory activity in rat with prolonged phase of inflammation assessed as inhibition of adjuvant-carrageenan-induced paw edema at 1 mg/kg, po relative to control; assay type: functional; outline: as §2
# [11] = tested on: Rattus norvegicus; experiment: Antiinflammatory activity in rat with acute phase of inflammation assessed as inhibition of adjuvant-carrageenan-induced paw edema at 1 mg/kg, po relative to control; assay type: functional; outline: as §2
# [12] = tested on: Rattus norvegicus; experiment: Potency index, ratio of ketoprofen ID50 to compound ID50 for antiinflammatory activity in po dosed rat assessed as inhibition of carrageenan-induced paw edema; assay type: functional
# Outline: (§3)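 The ratio uses oral carrageenan paw-edema ID50 values from male rats, seven animals per dose, with drugs suspended in 0.5% CMC. Each ID50 comes from a least-squares dose–response regression. The index is reference ID50 divided by test ID50 on a weight basis.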
# [13] = tested on: Rattus norvegicus; experiment: Potency index, ratio of phenylbutazone ID50 to compound ID50 for antiinflammatory activity in po dosed rat assessed as inhibition of carrageenan-induced paw edema; assay type: functional; outline: as §3
# [14] = tested on: Rattus norvegicus; experiment: Potency index, ratio of indomethacin ID50 to compound ID50 for antiinflammatory activity in po dosed rat assessed as inhibition of carrageenan-induced paw edema; assay type: functional; outline: as §3
# [15] = tested on: Rattus norvegicus; experiment: Antiinflammatory activity in Wistar albino rat assessed as inhibition of adjuvant-induced arthritis at 0.5 mg/kg, po administered for 14 days prior to adjuvant challenge relative to control; assay type: functional; outline: as §1
# [16] = tested on: Rattus norvegicus; experiment: Antiinflammatory activity in Wistar albino rat assessed as inhibition of adjuvant-induced arthritis at 0.5 mg/kg, po administered for 14 days followed by adjuvant challenge relative to control; assay type: functional; settings: 336 h; outline: as §1
# [17] = tested on: Rattus norvegicus; experiment: Antiinflammatory activity in Wistar albino rat assessed as inhibition of adjuvant-induced arthritis at 10 mg/kg, po administered for 14 days prior to adjuvant challenge relative to control; assay type: functional; outline: as §1
# [18] = tested on: Rattus norvegicus; experiment: Antiinflammatory activity in Wistar albino rat assessed as inhibition of adjuvant-induced arthritis at 10 mg/kg, po administered for 14 days followed by adjuvant challenge relative to control; assay type: functional; settings: 336 h; outline: as §1
# [19] = tested on: Rattus norvegicus; experiment: Antiinflammatory activity in Wistar albino rat assessed as inhibition of adjuvant-induced arthritis at 1 mg/kg, po administered for 14 days followed by adjuvant challenge relative to control; assay type: functional; settings: 336 h; outline: as §1
# [20] = tested on: Rattus norvegicus; experiment: Antiinflammatory activity in Wistar albino rat assessed as inhibition of adjuvant-induced arthritis at 2 mg/kg, po administered for 14 days prior to adjuvant challenge relative to control; assay type: functional; outline: as §1
# [21] = tested on: Rattus norvegicus; experiment: Antiinflammatory activity in Wistar albino rat assessed as inhibition of adjuvant-induced arthritis at 30 mg/kg, po administered for 14 days prior to adjuvant challenge relative to control; assay type: functional; outline: as §1
# [22] = tested on: Rattus norvegicus; experiment: Antiinflammatory activity in Wistar albino rat assessed as inhibition of adjuvant-induced arthritis at 30 mg/kg, po administered for 14 days followed by adjuvant challenge relative to control; assay type: functional; settings: 336 h; outline: as §1
compound,measurement,setting,value
O=C(O)Cc1cccc2c1C(=O)c1ccccc1CO2,ED50,[1],> 18 mg/kg
COC(=O)Cc1ccc2c(c1)C(=O)c1ccccc1CO2,ED50,[1],15.2 mg/kg
CCOC(=O)Cc1ccc2c(c1)C(=O)c1ccccc1CO2,ED50,[1],17.8 mg/kg
O=C(O)Cc1cc2c(c([N+](=O)[O-])c1)OCc1ccccc1C2=O,ED50,[1],> 18 mg/kg
O=C(O)Cc1ccc2c(c1)C(=O)c1ccc(Cl)cc1CO2,ID30,[1],3 mg/kg
same,ED50,[1],41.6 mg/kg
COc1ccc2c(c1)COc1ccc(CC(=O)O)cc1C2=O,ED50,[1],> 18 mg/kg
O=C(O)Cc1ccc2c(c1)C(=O)c1cc(Cl)ccc1CO2,ID30,[1],> 18 mg/kg
same,ED50,[1],> 18 mg/kg
CC(C(=O)[O-])c1ccc2c(c1)C(=O)c1ccccc1CO2.CC(C(=O)[O-])c1ccc2c(c1)C(=O)c1ccccc1CO2.[Ca+2] (configuration not stated),ED50,[1],3.5 mg/kg
CC(C(=O)O)c1ccc2c(c1)C(=O)c1ccc(Cl)cc1CO2 (configuration not stated),ED50,[1],7.6 mg/kg
CCOC(=O)Cc1ccc2c(c1)OCc1ccccc1C2=O,ED50,[1],8.6 mg/kg
O=C(O)Cc1ccc2c(c1)OCc1cc(Cl)ccc1C2=O,ED50,[1],7.6 mg/kg
O=C(O)Cc1ccc2c(c1)OCc1cc(F)ccc1C2=O,ED50,[1],> 9 mg/kg
O=C(O)Cc1ccc2c(c1)OCc1cc(I)ccc1C2=O,ED50,[1],6.7 mg/kg
COc1ccc2c(c1)COc1cc(CC(=O)O)ccc1C2=O,ED50,[1],> 9 mg/kg
Cc1ccc2c(c1)COc1cc(CC(=O)O)ccc1C2=O,ED50,[1],6.6 mg/kg
O=C(O)Cc1ccc2c(c1)OCc1cc(C(F)(F)F)ccc1C2=O,ED50,[1],> 9 mg/kg
CC(C(=O)O)c1ccc2c(c1)OCc1cc(Cl)ccc1C2=O (configuration not stated),TD50,[2],32.3 mg/kg
same,inhibition in vivo at 0.25 mg/kg,[3],50%
same,inhibition in vivo at 0.25 mg/kg,[4],26%
same,ED50,[5],36 mg/kg
same,LD50 at 168 h,[6],12.1 mg/kg
same,AID2.0 (dose doubling pain index),[7],0.28 mg/kg
same,ED50,[1],1.4 mg/kg
CC(C(=O)O)c1ccc2c(c1)OCc1cc(F)ccc1C2=O (configuration not stated),ED50,[1],4 mg/kg
CC(C(=O)O)c1ccc2c(c1)OCc1cc(I)ccc1C2=O (configuration not stated),ED50,[1],4.8 mg/kg
CC(C(=O)O)c1ccc2c(c1)OCc1cc(C(F)(F)F)ccc1C2=O (configuration not stated),ED50,[1],> 9 mg/kg
CC(C(=O)O)c1ccc2c(c1)OCc1ccc(Cl)cc1C2=O (configuration not stated),ED50,[1],11.9 mg/kg
CC(C(=O)O)c1ccc2c(c1)C(=O)c1ccccc1CO2 (racemic),TD50,[2],14.1 mg/kg
same,inhibition in vivo at 0.25 mg/kg,[3],36%
same,inhibition in vivo at 0.25 mg/kg,[4],12%
same,inhibition in vivo at 2 mg/kg,[8],82%
same,ED50,[5],14 mg/kg
same,AID2.0 (dose doubling pain index),[7],0.4 mg/kg
same,ID50,[1],2.6 mg/kg
same,inhibition in vivo at 2 mg/kg,[9],57%
CC(C(=O)O)c1ccc2c(c1)OCc1ccccc1C2=O (racemic),TD50,[2],11.4 mg/kg
same,inhibition in vivo at 0.25 mg/kg,[3],55%
same,inhibition in vivo at 0.25 mg/kg,[4],30%
same,ED50,[5],11 mg/kg
same,LD50 at 168 h,[6],34.2 mg/kg
same,AID2.0 (dose doubling pain index),[7],0.18 mg/kg
same,ID50,[1],0.76 mg/kg
same,inhibition in vivo at 1 mg/kg,[10],110%
same,inhibition in vivo at 1 mg/kg,[11],59%
CC(C(=O)O)c1ccc2c(c1)C(=O)c1ccccc1CO2 (stereo in doubt; 10),ID50,[1],1.3 mg/kg
CC(C(=O)O)c1ccc2c(c1)C(=O)c1ccccc1CO2 (stereo in doubt; 11),ID50,[1],7.5 mg/kg
CC(C(=O)O)c1ccc2c(c1)OCc1ccccc1C2=O (stereo in doubt; 23),Ratio,[12],32.3
same,ED50,[1],0.43 mg/kg
same,Ratio,[13],165.4
same,Ratio,[14],15.4
CC(C(=O)O)c1ccc2c(c1)OCc1ccccc1C2=O (stereo in doubt; 24),ID50,[1],0.67 mg/kg
COc1ccc2c(c1)c(CC(=O)O)c(C)n2C(=O)c1ccc(Cl)cc1 [INDOMETHACIN],TD50,[2],6.6 mg/kg
same,inhibition in vivo at 0.5 mg/kg,[15],48%
same,inhibition in vivo at 2 mg/kg,[8],85%
same,ED50,[5],10 mg/kg
same,LD50 at 168 h,[6],18.9 mg/kg
same,AID2.0 (dose doubling pain index),[7],1.53 mg/kg
same,inhibition in vivo at 0.5 mg/kg,[16],26%
same,ED50,[1],8.4 mg/kg
same,inhibition in vivo at 2 mg/kg,[9],48%
O=C(O)Cc1ccc2c(c1)C(=O)c1ccccc1CO2 [ISOXEPAC],TD50,[2],63 mg/kg
same,inhibition in vivo at 10 mg/kg,[17],77%
same,inhibition in vivo at 2 mg/kg,[8],55%
same,ED50,[5],95 mg/kg
same,inhibition in vivo at 10 mg/kg,[18],56%
same,LD50 at 168 h,[6],199 mg/kg
same,AID2.0 (dose doubling pain index),[7],3.18 mg/kg
same,ED50,[1],14.3 mg/kg
same,inhibition in vivo at 2 mg/kg,[9],28%
CC(C(=O)O)c1cccc(C(=O)c2ccccc2)c1 (configuration not stated) [KETOPROFEN],TD50,[2],6.8 mg/kg
same,ED50,[5],71 mg/kg
same,inhibition in vivo at 1 mg/kg,[19],42%
same,AID2.0 (dose doubling pain index),[7],1.61 mg/kg
same,ED50,[1],12.5 mg/kg
same,inhibition in vivo at 2 mg/kg,[20],84%
O=C(O)Cc1ccc2c(c1)OCc1ccccc1C2=O [OXEPINAC],TD50,[2],79.9 mg/kg
same,inhibition in vivo at 0.5 mg/kg,[15],55%
same,inhibition in vivo at 2 mg/kg,[8],89%
same,ED50,[5],58 mg/kg
same,LD50 at 168 h,[6],110 mg/kg
same,AID2.0 (dose doubling pain index),[7],0.44 mg/kg
same,inhibition in vivo at 0.5 mg/kg,[16],31%
same,ED50,[1],3.7 mg/kg
same,inhibition in vivo at 2 mg/kg,[9],45%
CCCCC1C(=O)N(c2ccccc2)N(c2ccccc2)C1=O [PHENYLBUTAZONE],TD50,[2],96 mg/kg
same,ED50,[5],> 400 mg/kg
same,AID2.0 (dose doubling pain index),[7],17.22 mg/kg
same,ED50,[1],77.7 mg/kg
same,inhibition in vivo at 30 mg/kg,[21],71%
same,inhibition in vivo at 30 mg/kg,[22],58%
